ChEMBL document CHEMBL1131153, “Metabolites of the angiotensin II antagonist tasosartan: the importance of a second acidic group” (J Med Chem, 1998)

Columns and labels:
[1] = molecular target: T1, Angiotensin II receptor (AT-1) type-1 (Rattus norvegicus, UniProt P29089+P25095); assay: Compound was evaluated for the in vitro inhibition of specific binding of [125I]-A II to Angiotensin II receptor, type 1 from rat adrenal membranes.; type: cell membranes, Membrane
T1 sequence (P29089 whole entry): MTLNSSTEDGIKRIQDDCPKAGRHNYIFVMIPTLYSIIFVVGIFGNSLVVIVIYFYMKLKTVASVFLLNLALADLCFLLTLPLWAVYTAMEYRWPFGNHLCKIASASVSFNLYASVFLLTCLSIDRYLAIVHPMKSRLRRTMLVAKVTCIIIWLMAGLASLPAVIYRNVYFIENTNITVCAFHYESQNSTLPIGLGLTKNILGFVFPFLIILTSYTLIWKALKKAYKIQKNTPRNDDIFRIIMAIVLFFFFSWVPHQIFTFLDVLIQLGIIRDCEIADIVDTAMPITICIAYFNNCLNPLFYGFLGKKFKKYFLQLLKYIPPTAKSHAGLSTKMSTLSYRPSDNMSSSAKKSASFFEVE
T1 sequence (P25095 whole entry): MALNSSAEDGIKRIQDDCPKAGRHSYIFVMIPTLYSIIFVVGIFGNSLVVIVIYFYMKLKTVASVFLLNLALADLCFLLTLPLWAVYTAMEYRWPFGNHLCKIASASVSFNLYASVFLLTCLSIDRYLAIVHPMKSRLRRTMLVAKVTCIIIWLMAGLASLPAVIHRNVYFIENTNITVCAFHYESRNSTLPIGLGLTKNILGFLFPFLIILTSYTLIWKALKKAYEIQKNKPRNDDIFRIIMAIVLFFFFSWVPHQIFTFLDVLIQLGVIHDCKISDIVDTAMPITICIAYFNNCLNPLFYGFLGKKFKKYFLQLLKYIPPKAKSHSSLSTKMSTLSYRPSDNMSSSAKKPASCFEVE

Rattus norvegicus [2] = assay: Compound was evaluated for maximum decrease in mean arterial pressure after an intravenous dose of 1.0 mg/kg in rats; type: functional, Artery
Method in brief: (§1)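 Renal hypertension produced in 150 g Sprague-Dawley rats by clipping the left renal artery (silver wire, 0.2 mm ID), used after 4–7 weeks. Right carotid cannulated under pentobarbital (50 mg/kg ip) with saline infusion at 5 µL/min. Intravenous dosing, then MAP and heart rate monitored over 24 h. Maximum MAP decrease reported as mean ± SE versus vehicle-treated rats.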

Rattus norvegicus [3] = assay: Compound was evaluated for maximum decrease in mean arterial pressure after an intravenous dose of 10.0 mg/kg in rats; type: functional, Artery; method in brief: as §1
Rattus norvegicus [4] = assay: Compound was evaluated for maximum decrease in mean arterial pressure after an intravenous dose of 3.0 mg/kg in rats; type: functional, Artery; method in brief: as §1
Rattus norvegicus [5] = assay: Compound was evaluated for maximum decrease in mean arterial pressure after an intragastric dose of 1.0 mg/kg in rats; type: functional, Artery
Method in brief: (§2)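 Goldblatt 2K-1C model: Sprague-Dawley rats (150 g) under pentobarbital (50 mg/kg ip) had the left renal artery clipped with a silver wire (0.2 mm internal diameter). Hypertension developed over 4–7 weeks, then the right carotid was cannulated under pentobarbital and saline infused at 5 µL/min. Dosing by gastric gavage in 0.5% methyl cellulose, 5 mL/kg. MAP recorded for 24 h; maximum fall reported, mean ± SE, 6–12 rats/group.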

Rattus norvegicus [6] = assay: Compound was evaluated for maximum decrease in mean arterial pressure after an intragastric dose of 10.0 mg/kg in rats; type: functional, Artery; method in brief: as §2
Rattus norvegicus [7] = assay: Compound was evaluated for maximum decrease in mean arterial pressure after an intragastric dose of 3.0 mg/kg in rats; type: functional, Artery; method in brief: as §2
[8] = molecular target: Angiotensin II receptor (AT-1) type-1 (Rattus norvegicus) (UniProt P29089+P25095); assay: Compound was evaluated for the in vitro inhibition of specific binding of [125I]-A II to Angiotensin II receptor, type 1 in rat liver membrane at 100 nM.
Rattus norvegicus [9] = assay: Compound was evaluated for maximum decrease in mean arterial pressure after an intravenous dose of 0.03 mg/kg in rats; type: functional, Artery; method in brief: as §1
Rattus norvegicus [10] = assay: Compound was evaluated for maximum decrease in mean arterial pressure after an intravenous dose of 0.10 mg/kg in rats; type: functional, Artery; settings: dose 0.1 mg/kg; method in brief: as §1
Rattus norvegicus [11] = assay: Compound was evaluated for maximum decrease in mean arterial pressure after an intravenous dose of 0.1 mg/kg in rats; type: functional, Artery; method in brief: as §1
Rattus norvegicus [12] = assay: Compound was evaluated for maximum decrease in mean arterial pressure after an intragastric dose of 0.1 mg/kg in rats; type: functional, Artery; method in brief: as §2
Rattus norvegicus [13] = assay: Compound was evaluated for maximum decrease in mean arterial pressure after an intragastric dose of 0.3 mg/kg in rats; type: functional, Artery; method in brief: as §2
Rattus norvegicus [14] = assay: Compound was evaluated for maximum decrease in mean arterial pressure after an intragastric dose of 30.0 mg/kg in rats; type: functional, Artery; method in brief: as §2

| Structure (SMILES) | IC50 [1] | MAP (Rattus norvegicus [2]) | MAP (Rattus norvegicus [4]) | MAP (Rattus norvegicus [5]) | MAP (Rattus norvegicus [6]) | MAP (Rattus norvegicus [7]) | also measured |
| --- | --- | --- | --- | --- | --- | --- | --- |
| Cc1nc(C)c2ccc(=O)n(Cc3ccc(-c4ccccc4-c4nn[nH]n4)cc3)c2n1 | 6.5 nM | – | – | – | – | – | – |
| Cc1nc(CO)nc2c1c(O)cc(=O)n2Cc1ccc(-c2ccccc2-c2nn[nH]n2)cc1 | 0.41 nM | – | – | – | – | – | – |
| Cc1nc(C)c2c(n1)N(Cc1ccc(-c3ccccc3-c3nn[nH]n3)cc1)C(=O)CC2O (centres undefined) | – | 51 mmHg | 47 mmHg | 55 mmHg | 71 mmHg | 54 mmHg | MAP (Rattus norvegicus [3]): 41 mmHg |
| Cc1nc(C)c2c(n1)N(Cc1ccc(-c3ccccc3-c3nnn(C4OC(C(=O)O)C(O)C(O)C4O)n3)cc1)C(=O)CC2 (centres undefined) | – | – | – | – | – | – | inhibition [8]: 3.5% |
| Cc1nc(C)c2c(O)cc(=O)n(Cc3ccc(-c4ccccc4-c4nn[nH]n4)cc3)c2n1 [ENOLTASOSARTAN] | 0.17 nM | – | – | – | 66 mmHg | 39 mmHg | MAP (Rattus norvegicus [9]): 34 mmHg; MAP (Rattus norvegicus [10]): 67 mmHg |
| Cc1nc(C)c2c(n1)N(Cc1ccc(-c3ccccc3-c3nnn[nH]3)cc1)C(=O)CC2 [TASOSARTAN] | 1.2 nM | 53 mmHg | 54 mmHg | 71 mmHg | 81 mmHg | 76 mmHg | MAP (Rattus norvegicus [11]): 37 mmHg; MAP (Rattus norvegicus [12]): 6 mmHg; MAP (Rattus norvegicus [13]): 45 mmHg; MAP (Rattus norvegicus [14]): 80 mmHg |
